Source: PubChem BioAssay
Most compounds without a hit are left out; they make up all but 4.7% or so of the library.
HTR2A ag: activates the mouse 5-HT2A serotonin receptor; P35363; CHO-K1 mHTR2A beta-arrestin complementation, luminescence; percent of 30 µM serotonin response; activation, % at 7.6 µM; 360,000 tested, 0.66% active;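 active = activation above a run cutoff, the mean activation of all tested compounds plus 3 SD, cut at about 14% in these data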;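 note: 0% = plate median of compound wells and 100% = 30 µM serotonin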
AHR activator: activates the human aryl hydrocarbon receptor | 320,000 tested, 2.5% active | AHR-responsive luciferase reporter cells, luminescence | P35869 | activation, % at 5 µM; in the data active = activation above about 47%;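 note: 0% = vehicle wells and 100% = reference agonist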
MC4R barr agon: human MC4R agonism via beta-arrestin | U2OS MC4R beta-arrestin complementation, luminescence; percent of melanotan II response, DMSO zero | activation, % at 8.9 µM | 360,000 tested, 0.98% active | AID 540308;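 active = activation above a per-plate cutoff, the mean activation of sample wells on that plate plus 3 SD, cut at about 8% in these data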
Target sequence (P32245 whole entry, looked up): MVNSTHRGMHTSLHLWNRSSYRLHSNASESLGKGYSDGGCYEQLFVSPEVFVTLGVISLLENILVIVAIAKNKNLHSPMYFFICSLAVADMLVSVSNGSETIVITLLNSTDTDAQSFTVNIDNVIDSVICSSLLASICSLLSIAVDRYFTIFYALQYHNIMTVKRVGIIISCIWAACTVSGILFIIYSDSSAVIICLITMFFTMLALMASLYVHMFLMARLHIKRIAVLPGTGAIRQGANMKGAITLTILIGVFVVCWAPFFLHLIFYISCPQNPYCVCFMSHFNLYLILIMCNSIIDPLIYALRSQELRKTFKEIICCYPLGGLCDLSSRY
MC4R antagonist: blocks human MC4R cAMP signaling | P32245 | MC4R-expressing cells, MTII-stimulated cAMP, LANCE TR-FRET | inhibition, % at 6.5 µM | 360,000 tested, 0.48% active;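 active = inhibition above its plate's cutoff, the mean of tested wells on that plate plus 3 SD, cut at about 29% in these data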;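 note: 0% = Melanotan II alone and 100% = Melanotan II plus saturating MCL0020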
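Material: U2OS-MC4R stable cell line | Reagent: Melanotan II challenge after compound preincubation | Doses: One concentration, 6.5 µM nominal | Incubation: 30-min compound preincubation, 1-h Melanotan II challenge, 1-h detection, room temperature | Signal: TR-FRET cAMP assay | Replicates: One well per compound, no replicates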
FXN GAA850 act: frataxin GAA850 promoter activation | activation, % at 6 µM | 360,000 tested, 0.56% active | HEK293 lucGAA850 FXN promoter luciferase reporter, 24 h; percent of 10 µM SAHA response;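 active = activation above the average of all compounds screened plus 3 SD, cutoff fixed separately per campaign, cut at about 7.5% in these data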;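 note: 0% = DMSO wells and 100% = 10 µM SAHA wells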
cAMP nonselect: nonselective cAMP signaling inhibitor, MC4R antagonist counter-screen; shares compounds with MC4R antagonist; parental U2OS, forskolin cAMP, LANCE TR-FRET; inhibition, % at 6.5 µM; 1,600 tested, 26% active; AID 602193;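 active = mean inhibition over triplicates above the low-control well mean plus 3 SD, set per campaign, cut at about 13% in these data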;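 note: signal is single emission at 671 nm which falls as cellular cAMP rises; 0% = forskolin-stimulated wells and 100% = buffer without forskolin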
MC4R antag conf: human MC4R cAMP antagonism confirmation; shares compounds with MC4R antagonist; MC4R-expressing cells, MTII-stimulated cAMP, TR-FRET; inhibition, % at 6.5 µM; 1,600 tested, 27% active; AID 602195; in the data active = inhibition above about 29%;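 note: 0% = agonist stimulated wells alone and 100% = agonist stimulated wells plus saturating reference antagonist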
* = called active by the depositor; . = not tested or not shown.

SMILES	HTR2A ag	AHR activator	MC4R barr agon	MC4R antagonist	FXN GAA850 act	cAMP nonselect	MC4R antag conf
C=CCc1cccc2cc(C(=O)N3CCN(C(=O)c4ccccc4)CC3)c(=O)oc12	2	3	1	30*	0	-2	-6
CC1(Cc2ccccc2OC(F)(F)F)C(=O)Nc2ccc(OC(F)(F)F)cc21 (stereo not given)	12	.	6	8	0	.	.
Cc1cc(F)ccc1NC(=O)c1ccc(NS(=O)(=O)c2cccs2)cc1	-8	.	-2	12	-1	.	.
CCC(C)(C)NC(=O)CN(CC1CCCO1)C(=O)CCC(=O)Nc1nccs1 (stereo not given)	2	0	0	35*	1	-4	-6
CCCCCCCN(c1ccccc1)[C@@H]1C[C@H]2CCCC(=O)N3CC[C@@H](C1)[C@@H]23	-3	.	4	34*	-2	-7	34*
COc1ccc(-c2c(C)[nH]n3c(=O)c(Cc4ccccc4)c(C)nc23)cc1OC	-5	4	-3	31*	0	2	7
C[N+](C)(C)CCN1C(=O)c2ccccc2C1=O	9	.	.	.	.	.	.
Cc1nc2ccc([N+](=O)[O-])cc2c(=O)n1Cc1ccc(Br)cc1	2	2	-2	-8	-1	.	.
COc1ccc(CCn2c(C)cc(C(=O)CCl)c2C)cc1OC	-2	-2	7	30*	-9	11	26
COc1ccc(NC(=O)c2[nH]c(C)c(C(C)=O)c2C)cc1S(=O)(=O)N1CCOCC1	0	12	0	11	1	.	.
CC(Cc1c[nH]c2ccccc12)C(=O)NCc1ccco1 (stereo not given)	3	3	0	10	0	.	.
CCN(CC)c1ccc(/C=C2\C(=O)c3ccc(C(=O)O)cc3C2=O)cc1	-1	-1	-4	12	5	.	.
CCOC(=O)c1c(NC(=O)C[n+]2ccc(N(C)C)cc2)sc(C)c1C	0	-1	-1	30*	0	1	-2
COCCN(CC(=O)NC1CCCCC1)C(=O)/C=C/C(=O)c1ccc(OC)cc1O	-5	.	-6	41*	-3	2	5
COc1cc2ccc(=O)oc2c(CC=C(C)C)c1OC	-2	19	0	4	1	.	.
CCCc1cnc(N2CCN(C(=O)c3ccc(F)cc3)CC2)nc1	-4	0	-1	7	-1	.	.
Cc1cccc(-n2c(O)c(C=Nc3cc(O)ccc3C)c3ccccc3c2=O)n1	1	1	1	31*	-2	2	0
COc1ccc2sc(N(CCCN(C)C)C(=O)c3ccc(S(=O)(=O)N4CCCC4)cc3)nc2c1	-1	-6	2	1	3	.	.
COc1ccc(CN2C(=O)c3ccccc3C2=O)cc1C(=O)O	-2	2	1	30*	1	3	-3
O=C(Nc1nnc(SCc2ccc(F)cc2)s1)c1cnccn1	-2	0	0	32*	1	-4	-11
CC(=O)Nc1nc(C2CC2)cc(-c2ccccc2)c1C#N	-7	4	-1	35*	1	1	0
O=C(COC(=O)CNC(=O)c1cccc(F)c1)NCCC1=CCCCC1	5	2	-1	29*	3	18*	40*
C[C@@]12C(=O)N(Cc3ccccc3)CC(=O)N1[C@H]1c3ccccc3OC[C@@H]1[C@@H]2c1ccccc1	-4	-5	1	29*	7	0	4
Cc1cc(C)c(C#N)c(SCC(=O)Nc2ccccc2C)n1	1	3	-2	7	-1	.	.
O=C1C2C(C(=O)N1/N=C/c1ccc([N+](=O)[O-])o1)C1C=CC2C12CC2 (stereo not given)	-1	0	-2	26	5	.	.
SMILES	HTR2A ag	AHR activator	MC4R barr agon	MC4R antagonist	FXN GAA850 act	cAMP nonselect	MC4R antag conf
CCOc1ccc(NC(=O)CN(C)C(=O)c2ccccc2CCc2ccccc2)cc1OCC	3	6	6	17	-4	.	.
CCOC(=O)c1ccc2[nH]c3c(c2c1)CCCC3C(=O)OCC (stereo not given)	-3	3	0	4	-1	.	.
O=C1CC(c2ccccc2)CC(O)=C1C=Nc1ccccc1Cl (stereo not given)	0	7	3	-15	-1	.	.
CCOc1ccc(CN(C)C(=O)CNC(=O)c2sc3ccccc3c2Cl)cc1	1	-3	-3	6	0	.	.
CSc1ccccc1CNc1nc(NCC2CC2)nc2ccsc12	-11	.	0	-10	-1	.	.
CC1CCN(C(=O)c2ccc3c(c2)NC(=O)/C(=C/c2ccccc2)S3)CC1	-2	-2	8.8*	35*	-3	-1	2
CC(=O)c1ccc(-n2c(CCC(=O)O)ccc2-c2ccc(C)cc2)cc1	-2	6	-1	30*	0	1	16
CCOc1ccc(OCC)c(NC(=O)CN(c2ccc(C)cc2)S(=O)(=O)c2c(C)noc2C)c1	6	62*	0	32*	0	1	9
CC1=Nc2ccc(C)cc2/C1=C/c1c(N)n2c(S(=O)(=O)C(C)C)nsc2nc1=O	-4	.	0	33*	-4	3	6
C/C(=N\NS(=O)(=O)c1ccc(C)cc1)c1cc2ccccc2oc1=O	2	4	3	30*	-2	4	11
O=C(Nc1ccccc1C(=O)NC(Cc1ccccc1)C(=O)O)c1ccccc1 (stereo not given)	4	0	-1	3	2	.	.
CC(Sc1ccc2ccccc2n1)C(=O)O (stereo not given)	2	.	3	58*	2	42*	77*
O=C(c1ccc(Cn2cc([N+](=O)[O-])cn2)o1)N1N=C(C(F)F)CC1(O)C(F)F (stereo not given)	3	5	-1	6	-2	.	.
COc1ccc2oc(=O)c(C(=O)Nc3cccc(C(C)=O)c3)cc2c1	0	4	-1	5	2	.	.
Fc1ccc(NC(=S)N/N=C/c2ccc(F)c(F)c2)cc1	-1	15	1	4	4	.	.
CCOC(=O)C1CCCN(S(=O)(=O)c2cnc(Cl)c(Br)c2)C1 (stereo not given)	2	1	-2	52*	2	15*	38*
C[C@H]1CN([C@@H](C)CO)C(=O)c2cccc(NC(=O)Nc3ccc(C(F)(F)F)cc3)c2O[C@@H]1CN(C)Cc1ccc(Cl)c(Cl)c1	-4	8	2	41*	-10	-3	-12
CC(=O)c1ccc(S(=O)(=O)N2CCN(C(=O)c3ccc(COc4ccccc4)o3)CC2)cc1	3	.	-1	3	1	.	.
CN1C(C(=O)Nc2ccc(F)cc2F)=CC(c2cccs2)=NS1(=O)=O	-8	4	0	4	-2	.	.
